Where “and” joins values, the source holds several entries; their conditions need not be identical. Equal entries are not always repeated. Calls of active or inactive are those of the source. The calls are words filed in the database; no cut-off is given here.
Assays:
Rattus norvegicus [1] = test: Antiarthritic activity in Lewis rat assessed as collagen oligomeric matrix protein level in serum at 1 mg/kg, po qd administered for 10 days (Rbv = 0.17 +/- 0.02 U/l); type: functional
How it was run: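 Collagen-induced arthritis in male Lewis rats (5–6 per group). Groups received vehicle, dexamethasone 1 mg/kg, test item 50 mg/kg once daily, or 25 mg/kg twice daily for 10 days. Body weight, arthritic score and paw volume were monitored, and serum COMP was measured at the end.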

Rattus norvegicus [2] = test: Toxicity in Wistar rat assessed as change in body weight at 100 to 2500 mg/kg, po administered for 48 hrs followed by administration of 300 mg/kg, bid for 7 days starting 8 hrs interval between first and second dose measured after 7 days; type: organism-based; settings: in vivo, 168 h
How it was run: (§1)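 Wistar rats, maximum-tolerated-dose estimate in two steps. Step one: single oral doses of 100 (n = 1), 500 (n = 1) and 2500 mg/kg (n = 3), with clinical signs watched for 48 h. Step two: 300 mg/kg (n = 5) twice daily for 7 days, second dose 8 h after the first. After 7 days, body weight gain, blood cell number and composition, liver enzymes, and macroscopic liver and spleen were recorded.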

CYP1A2 = CYP1A2 (Homo sapiens, UniProt P05177); test: Inhibition of CYP1A2 (unknown origin) at 10 uM by fluorimetric assay relative to control; type: ADME
How it was run: (§2)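 CYP1A2, CYP2C9, CYP2C19, CYP3A4 and CYP2D6 were tested as a panel for cytochrome P450 interaction.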

Mus musculus [3] = test: Protection against LPS/galactosamine-induced endotoxemia in Balb/c mouse assessed as inhibition of plasma TNFalpha level at 10 mg/kg, po pretreated for 1 hr followed by LPS/galactosamine addition measured after 90 mins relative to control; type: functional
Rattus norvegicus [4] = test: Toxicity in Wistar rat assessed as effect on microscopic appearance of spleen at 100 to 2500 mg/kg, po administered for 48 hrs followed by administration of 300 mg/kg, bid for 7 days starting 8 hrs interval between first and second dose measured after 7 days; type: organism-based; settings: in vivo, 168 h
[5] = biological target: Mitogen-activated protein kinase 8 (Homo sapiens) (UniProt P45983); test: Inhibition of human recombinant full length N-terminal His6 tagged JNK1 expressed in Sf21 cells at 10 uM relative to control
CYP2C9 = CYP2C9 (Homo sapiens, UniProt P11712); test: Inhibition of CYP2C9 (unknown origin) at 10 uM by fluorimetric assay relative to control; type: ADME; how it was run: as §2
[6] = Cmax in Wistar rat at 30 mg/kg, po administered as single dose via gavage by LC-MS/MS analysis; type: ADME, organism-based; set-up: dose 30 mg/kg, route oral; settings: in vivo
How it was run: (§3)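 Male and female Wistar rats received a single oral gavage of 30 mg/kg. Parameters are given as the mean of the two sexes.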

Mus musculus [7] = test: Toxicity in DBA/1 mouse model of collagen-induced arthritis at 50 mg/kg, bid administered on day 22 post second injection of type 2 collagen; type: organism-based; settings: in vivo
How it was run: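 Male DBA/1 mice with collagen-induced arthritis were dosed at 50 mg/kg b.i.d. starting on day 22, 1 day after the type II collagen boost. Animals were monitored for signs of toxicity, including body weight loss relative to controls.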

Mus musculus [8] = test: Antiarthritic activity in DBA/1 mouse assessed as decrease in collagen-induced arthritic score at 50 mg/kg, bid administered on day 22 post second injection of type 2 collagen; type: functional, organism-based
How it was run: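 Collagen-induced arthritis in male DBA/1 mice. Dosing at 50 mg/kg b.i.d. began on day 22, one day after the second (boost) injection of type II collagen.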

CYP2D6 = CYP2D6 (Homo sapiens, UniProt P10635); test: Inhibition of CYP2D6 (unknown origin) at 10 uM by fluorimetric assay relative to control; type: ADME; how it was run: as §2
[9] = Half life in Wistar rat at 30 mg/kg, po administered as single dose via gavage by LC-MS/MS analysis; type: ADME, organism-based; settings: in vivo
How it was run: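 Single oral gavage dose of 30 mg/kg given to male and female Wistar rats. PK parameters are reported as the mean of males and females.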

Rattus norvegicus [10] = test: Toxicity in Wistar rat assessed as effect on microscopic appearance of liver at 100 to 2500 mg/kg, po administered for 48 hrs followed by administration of 300 mg/kg, bid for 7 days starting 8 hrs interval between first and second dose measured after 7 days; type: organism-based; settings: in vivo, 168 h
Rattus norvegicus [11] = test: Toxicity in Wistar rat assessed as effect on liver enzyme at 100 to 2500 mg/kg, po administered for 48 hrs followed by administration of 300 mg/kg, bid for 7 days starting 8 hrs interval between first and second dose measured after 7 days; type: organism-based; settings: in vivo, 168 h; how it was run: as §1
[12] = biological target: Mitogen-activated protein kinase 9 (Homo sapiens) (UniProt P45984); test: Inhibition of human recombinant full length N-terminal His6 tagged JNK2 expressed in Sf21 cells at 10 uM relative to control
[13] = AUC (0 to t) in Wistar rat at 30 mg/kg, po administered as single dose via gavage by LC-MS/MS analysis; type: ADME, organism-based; settings: in vivo; how it was run: as §3
[14] = biological target: Mitogen-activated protein kinase 10 (Homo sapiens) (UniProt P53779); test: Inhibition of human recombinant full length N-terminal His6 tagged JNK3 expressed in Sf21 cells at 10 uM relative to control
[15] = biological target: Mitogen-activated protein kinase 11 (Homo sapiens) (UniProt Q15759); test: Inhibition of p38beta (unknown origin) at 10 uM relative to control
CYP3A4 = CYP3A4 (Homo sapiens, UniProt P08684); test: Inhibition of CYP3A4 (unknown origin) at 10 uM by fluorimetric assay relative to control; type: ADME; how it was run: as §2
Rattus norvegicus [16] = test: Toxicity in Wistar rat assessed as effect on number of blood cells at 100 to 2500 mg/kg, po administered for 48 hrs followed by administration of 300 mg/kg, bid for 7 days starting 8 hrs interval between first and second dose measured after 7 days; type: organism-based; settings: in vivo, 168 h; how it was run: as §1
CYP2C19 = CYP2C19 (Homo sapiens, UniProt P33261); test: Inhibition of CYP2C19 (unknown origin) at 10 uM by fluorimetric assay relative to control; type: ADME; how it was run: as §2
[17] = Tmax in Wistar rat at 30 mg/kg, po administered as single dose via gavage by LC-MS/MS analysis; type: ADME, organism-based; settings: in vivo
How it was run: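 Male and female Wistar rats each received a single 30 mg/kg oral gavage dose. Tmax is the mean of males and females.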

Rattus norvegicus [18] = test: Toxicity in Wistar rat assessed as effect on composition of blood cells at 100 to 2500 mg/kg, po administered for 48 hrs followed by administration of 300 mg/kg, bid for 7 days starting 8 hrs interval between first and second dose measured after 7 days; type: organism-based; settings: in vivo, 168 h; how it was run: as §1
Homo sapiens [19] = test: AUC (infinity) in human assessed as roflumilast N-oxide formation at 0.5 mg, po administered as single dose; type: ADME, organism-based; set-up: dose 0.5 mg, route oral, time infinity; settings: in vivo
[20] = Fraction unbound in human plasma; type: ADME, cell-free
How it was run: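 Plasma protein binding measured in human, Sprague–Dawley rat and Cynomolgus monkey plasma at 1, 10 and 30 μM compound. Reported as unbound fraction (%).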

Homo sapiens [21] = species: Homo sapiens; test: Inhibition of PDE4 in LPS-stimulated human whole blood assessed as decrease in leukotriene B4 level in plasma
Homo sapiens [22] = test: Cmax in human assessed as roflumilast N-oxide formation at 0.5 mg, po administered as single dose; type: ADME, organism-based; set-up: dose 0.5 mg, route oral; settings: in vivo
Homo sapiens [23] = species: Homo sapiens; test: Inhibition of PDE4 in human U937 cells assessed as [3H]cAMP hydrolysis at 1 uM relative to control; type: cell-based
[24] = Cmax in human at 0.5 mg, po administered as single dose; type: ADME, organism-based; set-up: dose 0.5 mg, route oral; settings: in vivo
[25] = AUC (infinity) in human at 0.5 mg, po administered as single dose; type: ADME, organism-based; set-up: dose 0.5 mg, time infinity, route oral; settings: in vivo
Rattus norvegicus [26] = test: In vivo inhibition of P38 MAPKalpha in Lewis rat assessed as decrease in LPS-stimulated TNFalpha level in serum at 10 mg/kg, po pretreated for 1 hr followed by LPS addition measured after 1.5 hrs post dose relative to control; type: functional
How it was run: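 Lewis rats, n = 8/group: females dosed orally at 10 mg/kg at −1, −3 or −5 h relative to LPS challenge, plus one male group dosed at −1 h. Male and female vehicle controls were given at −1 h. Serum TNFα was measured after LPS and compared with vehicle.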

Rattus norvegicus [27] = test: Protection against LPS-induced endotoxemia in Wistar rat assessed as inhibition of plasma TNFalpha level at 10 mg/kg, po pretreated for 1 hr followed by LPS addition measured after 90 mins relative to control; type: functional
[28] = Ratio of Cmax in Wistar rat at 30 mg/kg, po administered as single dose via gavage to IC50 for P38 MAPKalpha in LPS-stimulated human whole blood assessed as decrease in TNFalpha level
[29] = Fraction unbound in human plasma at 5 uM by equilibrium dialysis relative to control; type: ADME, cell-free
Rattus norvegicus [30] = test: Toxicity in Wistar rat assessed as death at 100 to 2500 mg/kg, po administered for 48 hrs followed by administration of 300 mg/kg, bid for 7 days with 8 hrs interval between first and second dose measured after 7 days; type: organism-based; settings: in vivo, 168 h; how it was run: as §1
[31] = biological target: Voltage-gated inwardly rectifying potassium channel KCNH2 (Homo sapiens, UniProt Q12809); test: Inhibition of human ERG expressed in HEK293 cells by patch clamp method; type: cell-based
[32] = biological target: Mitogen-activated protein kinase 14 (Homo sapiens, UniProt Q16539); test: Inhibition of p38alpha MAPK (unknown origin)

CYP2C9, sequence (P11712 whole entry): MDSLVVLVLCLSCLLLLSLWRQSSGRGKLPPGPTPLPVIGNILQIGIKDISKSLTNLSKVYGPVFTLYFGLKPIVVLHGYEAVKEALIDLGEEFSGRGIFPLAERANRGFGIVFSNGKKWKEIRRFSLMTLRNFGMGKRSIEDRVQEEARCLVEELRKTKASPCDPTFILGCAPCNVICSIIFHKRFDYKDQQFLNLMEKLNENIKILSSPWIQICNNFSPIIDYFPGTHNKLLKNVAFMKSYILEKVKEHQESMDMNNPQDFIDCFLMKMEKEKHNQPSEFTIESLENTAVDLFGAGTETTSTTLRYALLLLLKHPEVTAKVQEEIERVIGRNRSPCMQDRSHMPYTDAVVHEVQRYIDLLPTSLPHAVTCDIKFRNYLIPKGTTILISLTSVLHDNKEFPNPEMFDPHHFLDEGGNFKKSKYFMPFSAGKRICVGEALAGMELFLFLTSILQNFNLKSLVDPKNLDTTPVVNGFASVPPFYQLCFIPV
Mitogen-activated protein kinase 10 (Homo sapiens), sequence (P53779 whole entry): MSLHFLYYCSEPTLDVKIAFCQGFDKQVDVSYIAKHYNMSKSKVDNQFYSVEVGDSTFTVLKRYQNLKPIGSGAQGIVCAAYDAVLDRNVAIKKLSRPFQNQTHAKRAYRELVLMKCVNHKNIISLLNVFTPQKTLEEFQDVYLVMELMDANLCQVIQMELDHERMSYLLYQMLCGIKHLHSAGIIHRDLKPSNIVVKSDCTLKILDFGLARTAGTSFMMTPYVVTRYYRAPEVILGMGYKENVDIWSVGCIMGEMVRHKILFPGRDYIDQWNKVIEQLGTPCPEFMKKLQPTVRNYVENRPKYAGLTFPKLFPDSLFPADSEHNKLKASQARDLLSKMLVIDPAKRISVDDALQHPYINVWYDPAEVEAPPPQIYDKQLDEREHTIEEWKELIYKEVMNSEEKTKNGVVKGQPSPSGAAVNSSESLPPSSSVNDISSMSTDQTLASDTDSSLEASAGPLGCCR
CYP1A2, sequence (P05177 whole entry): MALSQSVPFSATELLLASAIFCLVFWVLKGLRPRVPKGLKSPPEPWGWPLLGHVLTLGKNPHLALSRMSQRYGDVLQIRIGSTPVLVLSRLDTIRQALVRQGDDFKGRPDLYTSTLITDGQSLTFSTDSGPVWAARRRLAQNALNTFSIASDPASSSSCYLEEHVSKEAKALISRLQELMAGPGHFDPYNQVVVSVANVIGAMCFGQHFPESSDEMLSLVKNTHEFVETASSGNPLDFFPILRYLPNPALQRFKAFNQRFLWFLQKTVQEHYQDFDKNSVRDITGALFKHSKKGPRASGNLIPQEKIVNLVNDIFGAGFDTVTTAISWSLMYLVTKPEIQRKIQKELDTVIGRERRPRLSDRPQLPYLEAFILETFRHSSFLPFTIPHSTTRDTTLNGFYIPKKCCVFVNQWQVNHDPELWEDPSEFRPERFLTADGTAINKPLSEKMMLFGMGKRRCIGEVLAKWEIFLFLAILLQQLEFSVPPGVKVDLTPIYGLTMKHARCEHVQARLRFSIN
CYP2C19, sequence (P33261 whole entry): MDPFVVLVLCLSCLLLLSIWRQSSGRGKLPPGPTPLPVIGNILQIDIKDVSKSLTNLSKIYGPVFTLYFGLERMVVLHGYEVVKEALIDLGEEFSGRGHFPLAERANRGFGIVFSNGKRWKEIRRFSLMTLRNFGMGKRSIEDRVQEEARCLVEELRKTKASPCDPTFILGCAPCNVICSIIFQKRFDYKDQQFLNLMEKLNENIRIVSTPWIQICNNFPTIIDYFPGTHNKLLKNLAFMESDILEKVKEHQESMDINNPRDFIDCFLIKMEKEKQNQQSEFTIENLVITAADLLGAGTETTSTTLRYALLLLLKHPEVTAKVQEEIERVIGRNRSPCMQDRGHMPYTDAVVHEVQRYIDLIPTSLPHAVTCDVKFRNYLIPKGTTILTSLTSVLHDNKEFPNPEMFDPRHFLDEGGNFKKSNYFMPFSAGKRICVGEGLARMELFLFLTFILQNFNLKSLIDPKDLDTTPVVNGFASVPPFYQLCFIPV
CYP3A4, sequence (P08684 whole entry): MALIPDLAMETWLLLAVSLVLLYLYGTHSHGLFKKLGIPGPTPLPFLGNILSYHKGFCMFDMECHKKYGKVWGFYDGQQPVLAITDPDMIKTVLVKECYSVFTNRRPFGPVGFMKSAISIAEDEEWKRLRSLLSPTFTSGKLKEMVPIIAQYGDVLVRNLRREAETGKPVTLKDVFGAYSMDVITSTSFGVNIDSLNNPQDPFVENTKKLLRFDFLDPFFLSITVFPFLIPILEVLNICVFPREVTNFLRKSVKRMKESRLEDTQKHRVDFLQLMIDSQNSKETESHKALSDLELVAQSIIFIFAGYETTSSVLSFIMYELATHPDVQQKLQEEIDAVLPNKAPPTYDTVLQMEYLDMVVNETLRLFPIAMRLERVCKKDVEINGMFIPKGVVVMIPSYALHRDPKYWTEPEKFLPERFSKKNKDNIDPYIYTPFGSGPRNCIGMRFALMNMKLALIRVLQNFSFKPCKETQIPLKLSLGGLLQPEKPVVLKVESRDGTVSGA
Voltage-gated inwardly rectifying potassium channel KCNH2, sequence (Q12809 whole entry): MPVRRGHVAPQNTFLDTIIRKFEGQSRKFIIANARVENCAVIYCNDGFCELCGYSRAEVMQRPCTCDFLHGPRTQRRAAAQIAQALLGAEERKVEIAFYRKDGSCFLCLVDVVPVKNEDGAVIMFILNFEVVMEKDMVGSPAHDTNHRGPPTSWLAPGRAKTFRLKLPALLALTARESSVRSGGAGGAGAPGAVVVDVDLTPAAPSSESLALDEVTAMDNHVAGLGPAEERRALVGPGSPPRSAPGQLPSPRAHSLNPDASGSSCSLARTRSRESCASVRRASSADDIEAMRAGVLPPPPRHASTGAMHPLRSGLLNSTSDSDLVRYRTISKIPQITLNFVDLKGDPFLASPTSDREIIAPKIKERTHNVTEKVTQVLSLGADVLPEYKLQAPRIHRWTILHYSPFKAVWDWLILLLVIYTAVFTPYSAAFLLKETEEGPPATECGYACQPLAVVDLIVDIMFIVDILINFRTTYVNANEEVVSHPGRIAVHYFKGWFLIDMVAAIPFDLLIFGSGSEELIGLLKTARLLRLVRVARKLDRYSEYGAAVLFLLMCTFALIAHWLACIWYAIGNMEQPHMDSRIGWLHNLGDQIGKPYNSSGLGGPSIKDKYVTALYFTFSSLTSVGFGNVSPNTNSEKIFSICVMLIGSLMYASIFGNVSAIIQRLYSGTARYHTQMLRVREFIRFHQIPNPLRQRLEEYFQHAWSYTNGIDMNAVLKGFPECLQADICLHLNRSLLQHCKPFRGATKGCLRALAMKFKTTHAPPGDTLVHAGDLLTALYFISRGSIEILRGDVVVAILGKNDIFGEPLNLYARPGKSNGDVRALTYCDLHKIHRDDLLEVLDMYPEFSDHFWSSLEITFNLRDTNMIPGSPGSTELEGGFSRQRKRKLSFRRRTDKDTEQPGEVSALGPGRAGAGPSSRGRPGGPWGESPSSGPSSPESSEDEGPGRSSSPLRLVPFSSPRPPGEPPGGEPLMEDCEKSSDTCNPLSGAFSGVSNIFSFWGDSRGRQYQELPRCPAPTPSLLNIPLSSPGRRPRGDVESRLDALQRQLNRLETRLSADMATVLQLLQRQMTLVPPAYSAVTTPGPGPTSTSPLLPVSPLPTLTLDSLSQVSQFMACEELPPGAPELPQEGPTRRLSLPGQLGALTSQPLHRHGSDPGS
CYP2D6, sequence (P10635 whole entry): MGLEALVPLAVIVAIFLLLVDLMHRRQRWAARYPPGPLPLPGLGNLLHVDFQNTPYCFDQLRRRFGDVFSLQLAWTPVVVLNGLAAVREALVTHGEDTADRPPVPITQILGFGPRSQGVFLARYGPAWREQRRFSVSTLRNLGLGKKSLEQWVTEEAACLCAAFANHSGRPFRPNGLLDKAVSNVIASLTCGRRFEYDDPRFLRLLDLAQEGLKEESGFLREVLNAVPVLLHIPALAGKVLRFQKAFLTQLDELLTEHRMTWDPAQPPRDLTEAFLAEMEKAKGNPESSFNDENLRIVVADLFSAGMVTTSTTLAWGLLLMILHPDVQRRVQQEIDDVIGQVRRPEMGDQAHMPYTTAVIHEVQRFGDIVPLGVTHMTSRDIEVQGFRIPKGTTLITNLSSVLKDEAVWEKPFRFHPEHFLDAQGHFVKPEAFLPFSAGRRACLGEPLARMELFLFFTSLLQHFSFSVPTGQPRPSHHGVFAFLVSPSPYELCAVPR
Mitogen-activated protein kinase 11 (Homo sapiens), sequence (Q15759 whole entry): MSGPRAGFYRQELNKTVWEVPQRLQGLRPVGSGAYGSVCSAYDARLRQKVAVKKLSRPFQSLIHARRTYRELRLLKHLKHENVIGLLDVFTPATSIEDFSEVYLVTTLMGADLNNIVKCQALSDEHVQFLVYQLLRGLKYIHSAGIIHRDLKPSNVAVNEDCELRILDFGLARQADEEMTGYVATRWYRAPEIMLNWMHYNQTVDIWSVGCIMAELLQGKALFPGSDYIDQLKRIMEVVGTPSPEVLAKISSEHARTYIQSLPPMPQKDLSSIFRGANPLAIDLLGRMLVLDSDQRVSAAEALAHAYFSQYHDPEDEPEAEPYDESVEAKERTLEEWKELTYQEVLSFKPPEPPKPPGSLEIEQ
Mitogen-activated protein kinase 8 (Homo sapiens), sequence (P45983 whole entry): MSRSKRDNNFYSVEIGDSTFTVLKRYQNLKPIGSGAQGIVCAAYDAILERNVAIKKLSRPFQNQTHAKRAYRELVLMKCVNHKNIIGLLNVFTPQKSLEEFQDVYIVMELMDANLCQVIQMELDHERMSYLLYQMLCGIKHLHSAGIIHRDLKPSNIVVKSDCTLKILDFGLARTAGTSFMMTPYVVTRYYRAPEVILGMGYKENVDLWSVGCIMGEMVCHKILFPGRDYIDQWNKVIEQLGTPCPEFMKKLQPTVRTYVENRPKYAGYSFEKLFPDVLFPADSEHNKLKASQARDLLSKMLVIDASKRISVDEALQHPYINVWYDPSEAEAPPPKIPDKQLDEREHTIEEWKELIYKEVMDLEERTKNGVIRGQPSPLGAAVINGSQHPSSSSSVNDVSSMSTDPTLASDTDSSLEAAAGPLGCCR

C[C@@H]1C[C@H]2[C@@H]3CCC4=CC(=O)C=C[C@]4(C)[C@@]3(F)[C@@H](O)C[C@]2(C)[C@@]1(O)C(=O)CO [DEXAMETHASONE]
Activity (Rattus norvegicus [1]): 0.03 U/L

CSc1nc(-c2ccc(F)cc2)c(-c2ccnc(Nc3ccccc3)c2)[nH]1
Activity (Rattus norvegicus [2]): Non-Toxic | inhibition at 10 µM (CYP1A2): 72% | inhibition in vivo at 10 mg/kg (Mus musculus [3]): 60% | Activity (Rattus norvegicus [4]): Non-Toxic | inhibition [5]: > 70% | inhibition at 10 µM (CYP2C9): 60% | Cmax [6]: 608 ng/mL and 1.61 µM | Activity (Mus musculus [7]): Non-Toxic | Activity (Mus musculus [8]): Active | inhibition at 10 µM (CYP2D6): 74.5% | half-life [9]: 2.8 h | Activity (Rattus norvegicus [10]): Non-Toxic | Activity (Rattus norvegicus [11]): Non-Toxic | inhibition [12]: > 70% | AUC(0-t) [13]: 3710 ng·h/mL and 9.86 µM·h | inhibition [14]: > 70% | inhibition [15]: > 70% | inhibition at 10 µM (CYP3A4): 16.5% | Activity (Rattus norvegicus [16]): Non-Toxic | inhibition at 10 µM (CYP2C19): 90% | Tmax [17]: 2 h | Activity (Rattus norvegicus [18]): Non-Toxic

O=C(Nc1c(Cl)cncc1Cl)c1ccc(OC(F)F)c(OCC2CC2)c1 [ROFLUMILAST]
AUC (Homo sapiens [19]): 0.8379 µM·h | fraction unbound [20]: 0.02 | inhibition (Homo sapiens [21]): Dose-dependent effect | Cmax (Homo sapiens [22]): 22.4 nM | inhibition (Homo sapiens [23]): 94% | Cmax [24]: 13.1 nM | AUC(0-inf) [25]: 0.0868 µM·h | inhibition in vivo at 10 mg/kg (Rattus norvegicus [26]): 67%

CSc1nc(-c2ccc(F)cc2)c(-c2ccnc(NC(C)=O)c2)n1C
inhibition in vivo at 10 mg/kg (Rattus norvegicus [27]): 97% | Activity (Rattus norvegicus [2]): Non-Toxic | inhibition at 10 µM (CYP1A2): 18% | Activity (Rattus norvegicus [4]): Non-Toxic | inhibition at 10 µM (CYP2C9): 46% | Cmax [6]: 738 ng/mL and 2.07 µM | Activity (Mus musculus [7]): Non-Toxic | Activity (Mus musculus [8]): Active | inhibition at 10 µM (CYP2D6): 45% | half-life [9]: 3 h | Activity (Rattus norvegicus [10]): Non-Toxic | Ratio [28]: 12.5 | Activity (Rattus norvegicus [11]): Non-Toxic | fraction unbound at 5 µM [29]: 0.037 | AUC(0-t) [13]: 4930 ng·h/mL and 13.8 µM·h | inhibition [14]: > 70% | inhibition [15]: > 70% | inhibition at 10 µM (CYP3A4): -7% | Activity (Rattus norvegicus [16]): Non-Toxic | Activity (Rattus norvegicus [30]): Non-Toxic | inhibition at 10 µM (CYP2C19): 4% | Tmax [17]: 1 h | IC50 [31]: 28.6 µM | inhibition (INH) ([31]; human, hek293): Dose-dependent effect | Activity (Rattus norvegicus [18]): Non-Toxic

CC(=O)Nc1cc(-c2c(-c3ccc(F)cc3)nc([S@@+](C)[O-])n2C)ccn1
IC50 [32]: 0.129 µM
